Results gathered from unrelated publications.
Each line is one published result; the experiments were not run side by side.

Cn1cnc2ccc(Nc3c(F)ccc(NS(=O)(=O)N4CC(F)C4)c3Cl)c(Cl)c2c1=O — solubility (FaSSIF; pH 6.91): 13 µg/mL
O=[N+]([O-])c1ccc(/C=N/c2c(-c3ccccc3)nc3ccc(Cl)cn23)cc1 — solubility (aqueous buffer; pH 7): 25 µg/mL
Cn1cncc1[C@@](N)(c1ccc(Cl)cc1)c1ccc2c(c1)c(-c1cccc(Cl)c1)cc(=O)n2C — solubility (simulated gastric fluid; pH 1.02; 25 °C; acidic): > 3750 µg/mL
Cc1cc(C)c2nc(-c3ccncc3)cc(C(=O)NCCCn3ccnc3)c2c1 — solubility (PBS): > 20 µM
Cc1ccc(Cn2cc(C(=O)NN)c(=O)c3cc(Oc4ccccc4)ccc32)cc1 — solubility (shake flask; PBS; 24 h; pH 6.5; 25 °C): < 5 µM
Cc1c(C(=O)O)ccc2c3n(nc12)[C@@H]1[C@H](C3)N(CC2CC2)[C@@]2(C(=O)Nc3cc(Cl)ccc32)[C@H]1c1cccc(Cl)c1F — solubility (aqueous buffer; pH 6.8): < 1 µg/mL
COc1ccc2cc3n(c(=O)c2c1OC)CCc1cc2c(cc1-3)OCO2 — solubility (water; 24 h; 25 °C): < 0.05 µg/mL
CC(=Nc1ccc(N=Cc2ccc3[nH]cnc3c2)cc1)N(C)C — solubility (shake flask; PBS; 24 h; pH 7.4; 25 °C): ~20 µg/mL
N#C[C@@]12C[C@@H]1[C@@H](n1cnc3c(N[C@@H](C4CCC4)C4CC4)nc(I)nc31)[C@H](O)[C@@H]2O — solubility (aqueous buffer; pH 7.4): 50 µg/mL
O=[N+]([O-])c1ccccc1/C=N/c1c(-c2ccccc2)nc2ccc(Cl)cn12 — solubility (aqueous buffer; pH 7): < 1 µg/mL
CC(=O)C(C)n1c(CN2CCN(c3cccc(Cl)c3)CC2)nc2c1c(=O)n(C)c(=O)n2C (stereo not drawn) — solubility (PBS): > 20 µM
CC(C)[C@H](NC(=O)[C@H](Cc1cscn1)NC(=O)CCc1ccccc1)C(=O)N[C@@H](CCCNC(=N)N)C(=O)c1nc2ccccc2s1 — solubility (PBS; 90 min; pH 7.4): > 10 µM
